Reference: ChEMBL document CHEMBL1629677, “A small-molecule dengue virus entry inhibitor” (Antimicrob Agents Chemother, 2009)
Activity calls are given as the source filed them. The calls are words filed in the database; no cut-off is given here.

Experiments:
Dengue virus [1] = test: Antiviral activity against Dengue virus NGC infected in human A549 cells assessed as colocalization of virus measured as E protin signal after 2 hrs by confocal microscopy; format: functional, organism-based
Procedure, shortened: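 Virus pre-incubated with biotinylated compound, then passed through a gel-filtration spin column. Eluate used to infect A549 cells on coverslips for 2 h at 37°C. Cells fixed in formaldehyde for 15 min, compound detected with streptavidin-FITC and virus with anti-E antibody. Confocal microscopy.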

Dengue virus [2] = test: Antiviral activity against Dengue virus NGC infected in human A549 cells assessed as decrease in viral E protein production after 48 hrs by CFI assay; format: functional, organism-based; details: A549, 48 h
Procedure, shortened: (§1)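 A549 or BHK21 cells at 2 x 10^4/well grown overnight, then infected at MOI 0.3 with compound dilutions for 1 h at 37°C. Inoculum replaced by medium with compound for 48 h. Methanol-fixed, probed with anti-E antibody 4G2 and HRP anti-mouse IgG, developed with TMB, absorbance at 450 nm. EC50 by nonlinear regression of mean absorbance vs log concentration.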

Dengue virus [3] = test: Antiviral activity against 0.0001 MOI Dengue virus NGC infected in Cricetinae BHK21 cells assessed as decrease in viral E protein production […] by plaque reduction assay; format: functional, organism-based; details: BHK-21
[4] = Cytotoxicity against human A549 cells after 48 hrs by celltiter-glo luminescent cell viability assay; format: cell-based
Procedure, shortened: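 A549 cells plated and compound added as in the immunodetection assay, then incubated for 48 h. Viability by CellTiter-Glo luminescence relative to DMSO-treated cells, giving CC50.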

Dengue virus [5] = test: Antiviral activity against 25 MOI Dengue virus NGC infected in human A549 cells assessed as inhibition of NS3 protein production by CFI assay; format: functional, organism-based
Procedure, shortened: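 A549 cells on coverslips infected at MOI 25 with or without compound for 7 h. Methanol-fixed and stained with anti-E 4G2 and anti-NS3 antibodies plus fluorescent secondaries, DAPI mounting. Immunofluorescence microscopy.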

dengue virus type 2 [6] = test: Antiviral activity against DENV-2 NGC infected in human A549 cells assessed as decrease in viral E protein production after 48 hrs by CFI assay; format: functional, organism-based; details: A549, 48 h; procedure, shortened: as §1
dengue virus type 4 = test: Antiviral activity against DENV-4 isolate My01-22713 infected in Cricetinae BHK21 cells assessed as decrease in viral E protein production after 48 hrs by CFI assay; format: functional, organism-based; details: isolate My01-22713, BHK-21, 48 h; procedure, shortened: as §1
dengue virus type 2 [7] = test: Antiviral activity against DENV-2 NGC infected in Cricetinae BHK21 cells assessed as decrease in viral E protein production after 48 hrs by CFI assay; format: functional, organism-based; details: BHK-21, 48 h; procedure, shortened: as §1
West Nile virus = test: Antiviral activity against West nile virus B956 infected in Cricetinae BHK21 cells assessed as decrease in viral E protein production after 48 hrs by CFI assay; format: functional, organism-based; details: B956, BHK-21, 48 h; procedure, shortened: as §1
[8] = Antiviral activity against Japanese encephalitis virus Nakayama infected in Cricetinae BHK21 cells assessed as decrease in viral E protein production after 48 hrs by CFI assay; format: functional, cell-based, Japanese encephalitis virus strain Nakayama; details: BHK-21, 48 h; procedure, shortened: as §1
Dengue virus [9] = test: Antiviral activity against Dengue virus NGC infected in human A549 cells assessed as change in endosomal pH at 0.2 microM by Lysosensor green DND189 accumulation assay; format: functional, organism-based
Procedure, shortened: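 A549 cells on coverslips exposed to compound or bafilomycin A1 in Ham's F-12 with 2% FBS for 4 h at 37°C; 0.9% DMSO as control. Stained with 0.5 µM Lysosensor green DND-189 for 2 min at room temperature, washed, and imaged live by fluorescence microscopy.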

Dengue virus [10] = test: Binding affinity to Dengue virus particles by liquid chromatography
Procedure, shortened: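 Dengue virus (6 x 10^7 PFU) incubated with 5 µM compound at room temperature for 30 min, then loaded onto a gel-filtration spin column and centrifuged. Eluate analysed by LC-MS/MS in multiple-reaction-monitoring mode. Compound without virus run as a control.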

Dengue virus [11] = test: Antiviral activity against Dengue virus NGC infected in human A549 cells assessed as decrease in viral E protein production during early stage of virus life cucle by CFI assay; format: functional, organism-based; details: TDE = time-dependent effect
Procedure, shortened: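 A549 cells infected at MOI 0.3 for 1 h at 37°C. Compound dilutions were present during infection only, after infection only, or throughout. Alternatively, a fixed concentration was added at 0–120 min after virus. E protein measured by immunodetection at 48 h. Duplicate wells in two experiments, or three independent experiments for the time course.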

dengue virus type 1 = test: Antiviral activity against DENV-1 isolate My97-10245 infected in Cricetinae BHK21 cells assessed as decrease in viral E protein production after 48 hrs by CFI assay; format: functional, organism-based; details: isolate My97-10245, BHK-21, 48 h; procedure, shortened: as §1
Yellow fever virus = test: Antiviral activity against Yellow fever virus 17D infected in human A549 cells assessed as decrease in viral E protein production after 48 hrs by CFI assay; format: functional, cell-based; details: A549, 48 h; procedure, shortened: as §1
Dengue virus [12] = test: Antiviral activity against Dengue virus NGC infected in human A549 cells assessed as viral antigen expression at 0.2 microM; format: functional
Dengue virus [13] = test: Antiviral activity against 25 MOI Dengue virus NGC infected in human A549 cells assessed as colocalized virus with endocytosed dextran by confocal microscopy; format: functional, organism-based
Procedure, shortened: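 A549 cells on coverslips (1 x 10^5/well) infected at MOI 0.3? no: MOI 25 with 5 µM compound for 7 h. Rhodamine-dextran 20 mg/ml added for 20 min at 37°C, then methanol fixation and anti-E 4G2 staining with FITC secondary. Examined by confocal microscopy.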

dengue virus type 3 = test: Antiviral activity against DENV-3 isolate My99-21531 infected in Cricetinae BHK21 cells assessed as decrease in viral E protein production after 48 hrs by CFI assay; format: functional, organism-based; details: isolate My99-21531, BHK-21, 48 h; procedure, shortened: as §1

Row | SMILES | EC50 (Dengue virus [2]) | EC50 (Dengue virus [3]) | CC50 at 48 h [4] | further results
1 | O=C(CCCC[C@@H]1SC[C@H]2NC(=O)N[C@@H]12)NCCOCCOCCNc1nc(-c2ccc(-c3ccc(Cl)cc3)s2)c2ccccc2n1 | 234 nM |  |  | Activity (Dengue virus [1]): inactive
2 | CC1(C)CC(Nc2nccc(-c3ccc(-c4ccc(Cl)cc4)s3)n2)CC(C)(C)N1 | 270 nM | 320 nM | > 20000 nM | 
3 | CC(C)(N)/C=C/c1cccc(-c2ccc(-c3ccnc(NC4CC(C)(C)NC(C)(C)C4)n3)s2)n1 | 1690 nM | 310 nM | > 20000 nM | 
4 | Clc1ccc(-c2ccc(-c3ccnc(N4CCNCC4)n3)s2)cc1 | 90 nM | 41 nM | > 20000 nM | 
5 | CC1(C)CC(Nc2nc(-c3ccc(-c4ccc(Cl)cc4)s3)c3ccccc3n2)CC(C)(C)N1 | 40 nM | 84 nM | 18600 nM | 
6 | Clc1ccc(-c2ccc(-c3nc(NCc4cccnc4)nc4ccccc34)s2)cc1 | 70 nM | 198 nM | > 20000 nM | Activity (Dengue virus [5]): Active; EC50 (dengue virus type 2 [6]): 119 nM; EC50 (dengue virus type 4): 334 nM; EC50 (dengue virus type 2 [7]): 68 nM; EC50 (West Nile virus): 564 nM; EC50 [8]: 1420 nM; Activity (Dengue virus [9]): inactive; Activity (Dengue virus [10]): Active; Activity (Dengue virus [11]): tde; EC50 (dengue virus type 1): 108 nM; EC50 (Yellow fever virus): 470 nM; Activity (Dengue virus [12]): >50%; Activity (Dengue virus [13]): Active; EC50 (dengue virus type 3): 496 nM
7 | CC(=O)c1cccc(-c2ccc(-c3ccnc(NC4CC(C)(C)NC(C)(C)C4)n3)s2)c1 | 900 nM | 300 nM | > 20000 nM | 
